In one test the test system is Mus musculus. Briefly: Effective dose that induced platform sedation after subcutaneous administration in mice. The class given is functional. The conditions noted are these: sc. In a few lines:
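Mice screened first for baseline latency to step fully off a slightly raised platform (11 × 8 × 3 cm); animals with baseline >15 s excluded. Drug or vehicle (20% aqueous creamaphor) given s.c. at back of neck; latency retested 20 min later, 30 s cut-off. % sedation = (test − baseline)/(30 s − baseline) × 100; ED50 from dose–response.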

A further test has as its system Rattus norvegicus. Description: In vivo inhibition of formalin induced flinching after intra paw dosing of compound at 300 ug.

As usually defined, the ED50 is the dose at which the effect has come halfway, by size or by number of responders. A low value points to an effect at a small dose. A word on the Inhibition: it is the change of the read-out against control, counted positive when it falls. The low end stands for a weak effect, the high end for a strong effect. Consider `CN(C(=O)Cc1ccc(C(F)(F)F)cc1)C(CN1CCCC1)c1cccc(OCC(=O)OC(C)(C)C)c1` (racemic), for which it took a dose of 140 mg/kg to reach the 50% effect level in the test with Mus musculus (ED50). Moreover, the Inhibition in the test with Rattus norvegicus was 84%.

On to `CN(C(=O)Cc1ccc(C(F)(F)F)cc1)C(CN1CCCC1)c1cccc(O)c1` (racemic), for which the Inhibition in the test with Rattus norvegicus was found to be 99%.

In turn, `CN(C(=O)Cc1ccc(C(F)(F)F)cc1)C(CN1CCCC1)c1cccc(OCC(=O)O)c1` (racemic) gave an ED50 with Mus musculus above 300 mg/kg. In addition, the Inhibition with Rattus norvegicus is listed as 93%.

Compound `CN(C(=O)Cc1ccc(C(F)(F)F)cc1)[C@H](CN1CCCC1)c1cccc(NS(N)(=O)=O)c1` came in with an ED50 in the test with Mus musculus of 13 mg/kg. For the same compound, the Inhibition in the test on Rattus norvegicus worked out at 73%.

In the case of `CN(C(=O)Cc1ccc(C(F)(F)F)cc1)[C@H](CN1CCCC1)c1cccc(NC(=O)CCC(=O)O)c1`, in the test on Mus musculus, the ED50 was found to be 47 mg/kg. In the test with Rattus norvegicus, this compound returned an Inhibition of 73%.

Take `CN(C(=O)Cc1ccc(C(F)(F)F)cc1)[C@H](CN1CCCC1)c1ccccc1`: the median effective dose (ED50) with Mus musculus came to 0.13 mg/kg. The same compound returned an Inhibition with Rattus norvegicus of 92%.

In turn, `CN(C(=O)Cc1ccc(C(F)(F)F)cc1)[C@H](CN1CCCC1)c1cccc(NS(C)(=O)=O)c1` registered a median effective dose (ED50) in the test on Mus musculus of 89 mg/kg. Besides, the Inhibition in the test with Rattus norvegicus is reported as 77%.

In turn, `CN(C(=O)Cc1ccc(Cl)c(Cl)c1)C(CN1CCCC1)c1cccc(OCC(=O)O)c1` (stereo not given) [ICI-204448] came in with an ED50 in the test on Mus musculus of 5.2 mg/kg.

As for `COc1cccc(C(CN2CCCC2)N(C)C(=O)Cc2ccc(C(F)(F)F)cc2)c1` (racemic), the Inhibition with Rattus norvegicus worked out at 99%.
